Measured values published in the RNAGym collection of RNA variant scans (doi:10.1126/science.aae0568).
This sample holds only a part of the variants without activity.

B1: tRNA (parent)
chain: GUUCCGUUGGCGUAAUGGUAACGCGUCUCCCUCCUAAGGAGAAGACUGCGGGUUCGAGUCCCGUACGGAACG

Variants of: B1
Test: yeast fitness relative to wild type (ratio to wild type); higher = fitter; tRNA-Arg(CCU), competitive growth, 37 C, YPD
In short: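 Variants of the tRNA-Arg(CCU) gene were chemically synthesised with a 3% per-site mutation rate across 69 sites and placed at the native genomic locus in Saccharomyces cerevisiae. Six parallel replicates of the pooled strains were competed in YPD at 37°C for 24 hours, and gene amplicons from the start and end populations were read by 100-nucleotide paired-end sequencing. Darwinian fitness relative to wild type was derived from changes in genotype frequencies. Genotypes required ≥ 100 starting reads, and estimates < 0.5 were set to 0.5.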
Variant GUCUCGUUGGCGUAAUGGUAGCGCGUCUCCCUCCUAAGGAGAAGAAUGCGGGUUCGAGUCCCGUACGGAACG has a yeast fitness of 0.628.
GUCGCGUUGGCGUAAUGGUAACGCGUCUCCCUCCUAAGGAGGAGUCUGCGGGUUCGAGUCCCGUAUGGAACG showed a yeast fitness of 0.53.
With GUCCUGUUGGCGUAAUGGUAACGUGUCUCCCUCCUAAGGAGCAGACUGCGGGUUCGUGUCCCGUACGGAACG the yeast fitness was ≤ 0.5.
In the case of GUCCCGUUGGAGUAAUGGUAACGCGUGUCCCUACUAAGGAGACGAAUGCGGGUUCGAGUCCAGUAUGGAACG, the yeast fitness is reported as ≤ 0.5.
For GUCCCGUUGGGGUAAUGGUAACGGGUCUCCCUCCUAAGGAGAAGACUGCGGGUGCGAGUCCCGUACGGAACG, the yeast fitness was ≤ 0.5.
For GUCGCGUGGGCGUAAUGGUAACGCGUCUCCCUCCUAAGGAGGAGACUGCGGGUUCGAGUCCGGUCCGGAACG, the yeast fitness was ≤ 0.5.
For GUCUCGUUGGCGUAAUGGUAACGCGUCUCCCUCCUAAGGAGAAGACUGCGGGUUCGAGUACCGUAGGGAACG, the yeast fitness was ≤ 0.5.
In the case of GUCCCGUUGGCGUAAUGGUAACGCGUCUCCCUCCUAAGGUGAACACUGCGGGUUCGAGUCCCGUACGGAACG, the yeast fitness is reported as 0.625.
In the case of GUCCCGUUGGCGUAAUGGUAUCGCGUCUCCCUCCUAAGGAGAAGACUGCGGGUUCGAGUCCCGUACGGAACG, the yeast fitness is reported as 0.642.
With GUCCAGUUGGCGUAAUAGUAACGCGUCUCCCUCCUAAGGAGGAGACUGCGGGUUCGAGUCCCGAACGGAACG the yeast fitness was ≤ 0.5.
For GUCCCGUUGGCGUAAUGGUAUCGCGUCUCCCUCCUAGGGAGAAAACUGCGGGUUCGAGUCCCAUACGGAACG, the yeast fitness was ≤ 0.5.
Work on GUCGCGUUGGCCUAAUGGUAACGCGUCUCCCUCCUAAGGAGAAGACUGCGGGUUCGAGUCCCGUACGGAACG yielded a yeast fitness of 0.687.
For GUCCCGUUGGCGUAAUGGUAACGCGUCUCCCUCCUAAGGUGAAGACUGAGGGUUCGAGUCCCGUACGGAUCG, the yeast fitness was ≤ 0.5.
In the case of GUCCCGUUGGCGUAAUGGUAACGCGUCUCCCUCCUAAGGAGAAGACUGCGGGUUCGAGUCCCGUACGGAUCG, the yeast fitness is reported as 1.01.
In the case of GUCCGGUUGGGGUAAUGGUAACGCGUCUCCCUCCUAAGGAGAAGACUACGGGUUCGAGUCCCGUACGGGACG, the yeast fitness is reported as ≤ 0.5.
For GUCCCGUUGGAGUAAUGGUAACGCGUCUCCCUUCUAAGGAGAAGACUGAGGGUUCGAGUCCCGUACGGAACG, the yeast fitness was ≤ 0.5.
With GUCCUGUUGGCGUAAUGGUAACGCGUCUCCCUCCUAAGGAGAAGACUGCGGGUUCGAGUCCCGUACGAAACG the yeast fitness was ≤ 0.5.
For GUCGCGUUGGCGUAUUGGUAACGCGUCUCCCUACUAAGGAGAAGACUGCGGCUUCGAGUCCCGUACGGAACG, the yeast fitness was ≤ 0.5.
For GUCCCGUUGGGGUAAUGGUAACGCGUCUCCCUCCUAAGGAGAAGACUGCGGGUUCGGGUCCCGUACGGAACG, the yeast fitness was ≤ 0.5.
In the case of GUCCCGUUGGUCUAAUGGUAACGCGUCUCCCUCCUAAGGAGAAGACUGCGGGUUCGAGUCCCGUACGGAACG, the yeast fitness is reported as ≤ 0.5.
In the case of GUCCAGUUGGCGUAAUGGUAACGCGUCUCCCUCCUAAGGAGAAGACUGCGGGUUCGAGUCCCGUACGGAACG, the yeast fitness is reported as 0.89.
Variant GUCCCGUUGGCGUAAUGGUAACGCGUCUCCCUCCUAAGGAGAAGUCUGCGGGUUCGAGUCCCGCACGGAACG has a yeast fitness of 0.709.
Work on GUCCCGUUGGUGUAAUGGUAACGCGUCUCCCUCCUAAGGAGAAGACUGCGGGUUCGAGUCCCGUGCGGAACG yielded a yeast fitness of 0.732.
In the case of GUCCCGUUGGCGUAAUGGUAUCGCGUCUCCCUCCUAAGGAGAAGACUGCCGGUUCGAGUCCCGUUCGGAACG, the yeast fitness is reported as ≤ 0.5.
For GUCCCGUUGGCGUAAUGGUAACGCGUCUCCCUCCUAAGGAGAAGACUGCGGGUUCGGGUCCCGUACGGAACG, the yeast fitness was 0.714.
In the case of GUCUCGUUGGCGUAAUGGUAACGCGUCUCUCUCCUAAGGAGAAGACUGCGGGUUCGGGUCCCGUACGGAACG, the yeast fitness is reported as ≤ 0.5.
With GUCCGGUUGGCGUAAUGGUAACGCGUCUCCCUCCUAAAGAGAAGACUGCGGGUUCGAGUCCCGUACGGAACG the yeast fitness was ≤ 0.5.
Work on GUCCCGUUGGCGUAAUGGUAACGCGUCUCCCUCCUAAGGAGACGACUGCGGGUUCGAGUCCCGUACGGCACG yielded a yeast fitness of 0.762.
With GUCCCGUUGGUGUAAUGGUAACGCGUCUUCCUCCUAAGGAGAAGACUGCGGGUUCGAGUCCCGUACAGAUCG the yeast fitness was ≤ 0.5.
Work on GUCCCGUUGGCGUAAUGGUAACGCGUCUCCCUCCUGAGGAGAAGACUGCGGGUUCGAGUCCCGUACGGAACG yielded a yeast fitness of 0.91.
For GUCCCGUUGGCGUAAUGGUAACGCGUCUCCCUCCUAAGGGGAAGAAUGCGGGUUCGAGUCCGGUACGGUACG, the yeast fitness was ≤ 0.5.
For GUCGCGUUGGCGUAAUGGUAACGCGUCUCCCUCCUAAGGAGGAGACUGCGGGUUCGAGUCCCGUACGGAACG, the yeast fitness was 0.57.
For GUCCCGUUGGUGUAAUGGUAACGCGUCUCCCUCCUCAGGAGAAGACUGCGGGUUCGAGUCCCGUCUGGAACG, the yeast fitness was ≤ 0.5.
In the case of GUCCCGUUGGCGUAAUGGUAACGCGUCUCCCUCCUACGGAGAAGACUGCGGGUUCGGGUCCCGUACGCAACG, the yeast fitness is reported as ≤ 0.5.
In the case of GUCCCGUUGGCGUAAUGGUAACGCGUCUCCCUCCUAAGGGGAAGAAUGCGGGUUCGAGUCCCGUACGGCACG, the yeast fitness is reported as 0.706.
For GUCCCGUUGGUGUAAUGGUAACGCGUCUCCCUCCUAAGGAGAAGACUGCGGGUUCGAGUCGCGUCCGGAACG, the yeast fitness was ≤ 0.5.
Variant GUCCCGUUGGAGUAAUGGUAACGUGUCUCCCUCCUAAGGAGGAGACUGCGGGUUCGAGUCCCGUACGGAACG has a yeast fitness of 0.638.
With GUCCCGUUGGCGUAAUGGUAACGCGUCUCCCUCCUAAGGAGAAGGCUGCGGGUUCGAGUCCCGUACGGAACG the yeast fitness was 0.903.
